Only some compounds are listed: those with a hit (about 2.9% of all), similar ones and a draw of the others.
TRPC4 agonist = activators of mouse TRPC4 channel | Q9QUQ5 | HEK293 TRPC4beta/mu-opioid, Fluo4 calcium fluorescence; active compounds read high | B-score at 10 µM | hit rate 0.49% among 310,000;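 active = B-score above 5 SD of library B-scores, and initial fluorescence ratio not above library mean plus 5 SD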;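 also: positive B-score marks a calcium rise read as TRPC4 activation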
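Assay system: HEK293 stable line with TRPC4beta plus mu-opioid receptor; schedule: 45 min room-temperature Fluo4 loading, 110 s read; technique: kinetic Fluo4 calcium fluorescence; evaluation: integrated baseline-normalised fluorescence ratio, converted to per-well B score; controls: buffer (low) and maximal DAMGO (high)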
Kir21 block = blocks the mouse Kir2.1 inward-rectifier potassium channel; B-score at 10 µM; P35561; HEK293-Kir2.1, FluxOR thallium flux fluorescence; active compounds read low; hit rate 0.85% among 310,000; AID 1672;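 active = fluorescence ratio B-score at or below minus 3 SD of library scores, with starting-brightness B-score within 2 SD, cut at about -4.2 in these data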;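 also: channel flux triggered by added potassium and thallium sulfate stimulus; B-score of peak minus minimum fluorescence over baseline after thallium stimulus; more negative B-score means stronger Kir2.1 block with less thallium influx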
TRPC4 inh = inhibitors of mouse TRPC4 channel. HEK293 TRPC4beta/mu-opioid, DAMGO-evoked Fluo4 calcium flux; active compounds read low. B-score at 10 µM. hit rate 0.39% among 300,000. AID 2247;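 active = B-score over 3 SD under the library average, no early fluorescence shift, positive overall ratio signal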
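material = TRPC4beta/mu-opioid receptor HEK293 cell line | probe or stimulus = sequential submaximal and maximal DAMGO stimulation | compound dosing = one concentration per compound | measured by = Fluo4 Ca2+ flux fluorescence | evaluation = integrated fluorescence ratio relative to baseline, converted to per-well B score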
TRPC6 act = activates the mouse TRPC6 cation channel; Q61143; HEK293-TRPC6 membrane potential dye fluorescence; active compounds read high; B-score at 10 µM; hit rate 0.13% among 310,000; AID 2550;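 active = B-score of the integrated fluorescence ratio above library mean plus 3 SD, and starting fluorescence ratio within library mean plus 5 SD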;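 also: higher score means more depolarization so channel activation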
TRPC6 inhibitor = blocks the mouse TRPC6 cation channel. Q61143. HEK293-TRPC6, membrane potential dye, ACh-evoked depolarization; active compounds read low. B-score at 10 µM. hit rate 1.1% among 310,000;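 active = B-score under library mean minus 3 SD, initial fluorescence not abnormally high, positive integrated signal ratio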;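 also: B-score derived from integrated fluorescence ratio over the kinetic read; more negative B-score means stronger inhibition of depolarization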
TRPC4 PAM = TRPC4 (mouse) allosteric potentiation. hit rate 0.42% among 310,000. B-score at 10 µM. HEK293 TRPC4beta/mu-opioid, DAMGO EC20, Fluo-4 Ca2+ flux; active compounds read high. Q9QUQ5;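 active = B-score of calcium response area above 5 SD of library B-scores, with initial fluorescence ratio within 5 SD of library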;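 also: B-score of integrated fluorescence ratio over time as area under calcium response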
* marks the source's active call; other numbers are inactive results; i = inactive; . = no result shown.

SMILES	TRPC4 agonist	Kir21 block	TRPC4 inh	TRPC6 act	TRPC6 inhibitor	TRPC4 PAM
CN(Cc1ccccc1)CC(O)COc1ccc(CNCc2ccc(Cl)s2)cc1 (configuration not stated)	i	-12*	i	i	i	i
Cc1cccc(Cn2ccc(NC(=O)c3ccc4c(c3)OCO4)n2)c1	i	-2.1	i	i	i	i
CCCC(=O)NCCc1cc2ccc(C)c(C)c2[nH]c1=O	i	0.02	i	i	i	12*
COCC(=O)Nc1ccccc1-c1ccccc1	i	1.2	i	i	i	i
CCC1=NN(C(=O)COc2ccccc2)C(O)(c2ccncc2)C1 (configuration not stated)	i	2.4	i	i	i	i
CC(=O)C[C@H]1c2ccccc2S(=O)(=O)N1C1CCCC1	i	-4.8*	.	i	i	i
Cc1ccc(NC(=O)OCCN2CCN(S(=O)(=O)c3ccc(C)cc3)CCC2=O)cc1	i	-0.39	i	i	i	i
COc1cc2c(cc1OC)C(C)N(CCc1ccc(Cl)cc1)CC2 (configuration not stated)	i	-0.13	-6*	i	i	i
COc1cccc(CNC(=O)C2CCN(Cc3cnn(-c4ccccc4)c3-n3cccc3)CC2)c1	44*	-2	i	i	i	i
Cc1cc(C)c(S(=O)(=O)N2CCN(S(=O)(=O)N3CCC(C)CC3)CC2)c(C)c1	i	0.08	i	i	i	i
CCNC(=O)CON=C1c2ccccc2-c2ccccc21	i	2.3	i	i	i	i
CCCCNCc1cc(Br)c(OCc2cccs2)c(OC)c1	i	-12*	i	i	i	i
COCCCNC(=S)N1CCCN(c2nc3c(C)c(C)ccc3cc2C#N)CC1	i	-2.6	i	i	i	i
CCCCC(=O)NNC(=S)NC(=O)c1ccc([N+](=O)[O-])cc1	i	0.52	i	i	i	i
O=C(O)c1ccc(N/N=C/c2c[nH]c3ccccc23)cc1	i	-0.03	i	i	-5.2*	i
CCOCCCNC(=O)CN1C(=O)COc2ccc(S(=O)(=O)N3CCOCC3)cc21	i	-0.2	i	i	i	i
C#Cc1ccc(CN2CCCC(C(=O)Nc3ccccc3Oc3cccnc3)C2)cc1 (configuration not stated)	i	-5.1*	-6*	i	i	i
Cc1cc(Cl)cc2c1NC(=O)[C@]21[C@@H]2C(=O)N(Cc3ccccc3)C(=O)[C@@H]2[C@@H]2CCCN21	50*	1.1	i	i	i	i
Cc1cc(C)c(S(=O)(=O)N2CCN(C)CC2)c(C)c1	i	1.5	i	i	i	21*
O=C(O)CCC(=O)Nc1cccc(-c2nc3ccccc3o2)c1	i	0.72	i	i	i	i
CCCCC(=O)N1CCN(c2nc3ccc(OCC)cc3s2)CC1	i	-1.6	i	i	i	i
CC(C)C(NC(=O)c1ccccc1)C(=O)NCC(c1ccccc1)N(C)C (configuration not stated)	i	-0.52	i	i	i	i
CCc1ccc(NS(=O)(=O)c2ccc3c(c2)CCN3C(=O)CCC(=O)O)cc1	i	0.93	i	i	i	i
O=C(NCc1ccccn1)C1CCCN(Cc2cnn(-c3ccccc3)c2-n2cccc2)C1 (configuration not stated)	53*	-0.01	.	i	i	i
CCOc1ccc(-n2ccnc2SCC(=O)N2CCCc3ccccc32)cc1	i	-6.7*	i	i	i	i
SMILES	TRPC4 agonist	Kir21 block	TRPC4 inh	TRPC6 act	TRPC6 inhibitor	TRPC4 PAM
Cc1ccc2cc3cc(C(=O)NCCCN4CCCC4)oc3nc2c1	i	0.83	i	i	i	i
CCCc1nnc(NC(=O)CCC(=O)N2CCN(Cc3cc(F)ccc3OC)CC2)s1	i	0.68	i	i	i	i
COc1ccccc1N1CCN(CC(=O)Nc2nccs2)CC1	i	-0.43	i	i	i	i
COc1cc(CNCCO)cc(Br)c1OCc1ccccc1Cl	i	-13*	i	i	i	i
CCOc1cc(CNC2CCCC2)c(Cl)cc1OCC(=O)Nc1ccccc1	i	-4.5*	i	i	i	i
O=C(CN1CCN(CCN2C(=O)c3cccc4cccc(c34)C2=O)CC1)c1ccc(F)cc1	i	-1.1	i	i	i	i
COc1ccc(-c2cn(-c3ccc(OC)cc3)c3[n+]2-c2ccccc2CC3)cc1	i	-3.5	i	i	i	i
COc1ccccc1Cn1c(C(C)C)nc2ccccc21	i	-5*	i	i	i	i
O=[N+]([O-])c1ccc(C2(O)CN(c3ccccc3)C3=[N+]2CCS3)cc1 (configuration not stated)	87*	-1.2	-7*	i	i	i
COc1ccc(S(=O)(=O)n2cccc2)c(OC)c1	i	-1.3	i	i	i	i
COC(=O)[C@@H](NCc1cccc(CN[C@H](C(=O)OC)c2ccccc2)c1)c1ccccc1	i	-0.33	i	i	i	i
C=CCn1c(COc2ccc(Cl)cc2)nnc1SCc1ccc(C#N)cc1	i	-4	i	i	i	i
CC(C(=O)Nc1cccnc1)c1ccc([N+](=O)[O-])cc1 (configuration not stated)	i	-0.02	i	i	i	i
CC1=NN(C(=O)COc2ccc(C)c(C)c2)C(O)(c2ccc(Cl)cc2)C1 (configuration not stated)	i	-0.4	i	i	i	22*
CN(CCCCCCN(C)Cc1ccccc1O)Cc1ccccc1O	i	-5.2*	i	i	i	i
C/C(=N/NC(=O)CCCOc1ccc(Cl)cc1Cl)c1ccc(C)o1	i	-1.6	i	i	i	i
CCCN1C(=O)/C(=C/c2c(N3CCNC(=O)C3CC(=O)OCC)nc3c(C)cccn3c2=O)SC1=S (configuration not stated)	i	-3.3	i	27*	i	i
CN1CCN(C(c2cccc(Cl)c2)c2ccccc2Cl)CC1 (configuration not stated)	i	-4.4*	i	i	i	i
COc1cc2[nH]c(C(=O)NCc3ccccc3)cc2c(OC)c1OC	i	-6.3*	i	i	i	i
O=C(Cc1ccccc1)c1ccccc1C(=O)N1CCCCC1	i	0.75	i	i	i	i

High-throughput results deposited in PubChem by Johns Hopkins Ion Channel Center.
